In the library only some 3.2% were active in any assay of this set; here they are far more common.
Cneo AK release: causes C. neoformans cell lysis | adenylate kinase release luminescence, 4 h; normalised: neutral wells 0, clomiphene wells 100 | lysis activity, % at 15 µM | 360,000 tested, 0.2% active | AID 651654;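 active = mean lysis activity across replicates of at least 80%, whatever share of replicates individually reach that level; inactive = mean lysis activity below 80%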
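Assay system: Cryptococcus neoformans yeast cells / Dosing: single-point compound dose / Timing: 4 h at 37 °C static, read 1 h later / Measured by: luminescence of released adenylate kinase using an AK detection reagent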
MLL AF4-AF9 inh: MLL-AF4/AF9 protein interaction inhibition; P42568; AlphaScreen, biotin-AF4 peptide binding to FLAG-AF9; inhibition, % at 10 µM; 350,000 tested, 0.47% active; AID 651704;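 active = every replicate reaching a set inhibition limit, whatever the replicate mean, cut at about 25% in these data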
Target sequence (P42568 whole entry, looked up): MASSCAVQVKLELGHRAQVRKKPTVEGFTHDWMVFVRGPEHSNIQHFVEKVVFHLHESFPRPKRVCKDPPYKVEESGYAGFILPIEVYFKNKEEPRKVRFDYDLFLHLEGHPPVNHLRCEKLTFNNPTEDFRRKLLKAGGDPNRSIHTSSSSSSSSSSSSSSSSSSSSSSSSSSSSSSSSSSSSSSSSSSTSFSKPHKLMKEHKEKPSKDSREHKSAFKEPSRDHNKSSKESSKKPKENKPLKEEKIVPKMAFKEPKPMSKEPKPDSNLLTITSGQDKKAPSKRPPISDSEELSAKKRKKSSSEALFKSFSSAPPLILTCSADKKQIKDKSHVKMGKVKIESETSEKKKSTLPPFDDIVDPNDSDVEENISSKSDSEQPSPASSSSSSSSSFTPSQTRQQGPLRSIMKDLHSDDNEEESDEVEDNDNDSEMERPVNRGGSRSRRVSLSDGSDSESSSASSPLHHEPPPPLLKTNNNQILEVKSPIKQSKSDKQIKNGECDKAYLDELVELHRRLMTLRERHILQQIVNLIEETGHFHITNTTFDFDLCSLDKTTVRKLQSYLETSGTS
PfHsp90 set2: inhibits growth of yeast expressing Plasmodium falciparum Hsp90 | S. cerevisiae expressing PfHsp90, BacTiter-Glo ATP, 48 h; yeast lacking PDR1 and PDR3 efflux regulators | inhibition, % at 9.4 µM | 310,000 tested, 0.32% active;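 active = every replicate shows inhibition above about 80%, whatever the replicate mean, limit read from the data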
S100A4 inh HTS: blocks human S100A4 binding to myosin IIA peptide | S100A4/TAMRA-MyoIIA peptide fluorescence polarization | P26447 | inhibition, % at 10.7 µM | 360,000 tested, 0.14% active;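 active = mean inhibition of at least 70% across replicates, with every replicate also reaching that level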
Target sequence (P26447 whole entry, looked up): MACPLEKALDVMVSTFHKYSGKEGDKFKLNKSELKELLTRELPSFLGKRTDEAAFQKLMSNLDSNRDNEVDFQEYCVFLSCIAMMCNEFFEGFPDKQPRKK
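Material: human S100A4 monomer with TAMRA-labelled myosin IIA peptide; buffer or medium: HEPES pH 7.2 with CaCl2, KCl, NaCl, DTT, Triton; compound dosing: one concentration per compound; schedule: 5 min incubation before reading; benchmarks: neutral control DMSO, positive control TFP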
DENV2 CPE rescue: inhibitors of DENV2 cytopathic effect. DENV2-infected cells, cytopathic effect rescue, plate reader. CPE inhibition, % at 9.99 µM. 350,000 tested, 1.7% active. AID 651640; in the data active = CPE inhibition above about 20%, passing the limit was not always enough; tested in BHK-21 cells
rRNA inh HTS: inhibits bacterial ribosomal RNA function over humanized ribosomes. E. coli WT GFP vs humanized-ribosome RFP mutants, fluorescence, 24 h; hits give low values; DMSO median 0, no signal -100. GFP signal change (wild-type ribosome), % (no concentration beside the values). 350,000 tested, 1.6% active. AID 720706;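 active = significant combined selectivity score with lowered wild-type GFP, culture density cut under 30%, mutant RFP and density less affected; inactive = any of these conditions unmet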
Numbers stand for hits; - = inactive; . = no result given.

SMILES | Cneo AK release | MLL AF4-AF9 inh | PfHsp90 set2 | S100A4 inh HTS | DENV2 CPE rescue | rRNA inh HTS
CC=Cc1ccc2n(c1=O)C[C@@H]1[C@@H](CO)[C@H](C(=O)NCc3ccc4c(c3)OCO4)[C@H]2N1C(=O)COC (mixture of isomers) | - | - | . | - | - | -
COc1ccc(C(=O)N/N=C/c2sc(N3CCOCC3)nc2-c2ccccc2)cc1OC | - | 27 | - | - | - | -
CCc1cccc2c1Sc1ccccc1CC2N1CCNCC1 (configuration not stated) | . | - | - | - | - | -51.5
O=C(N[C@H]1CC[C@H](CCNS(=O)(=O)c2ccccc2)O[C@@H]1CO)c1cccnc1 | - | - | . | - | - | -
Cc1ccc(S(=O)(=O)NCC[C@@H]2CC[C@@H](NC(=O)C3CCOCC3)[C@H](CO)O2)cc1 | - | - | . | 98.6 | - | -
Cc1cc(C)cc(OCc2ccc(C(=O)NN)o2)c1 | . | . | - | - | - | -22.9
c1ccc(CC2CCN(Cc3ccccn3)CC2)cc1 | . | - | - | - | - | -
COc1ccc(Nc2ccccc2N)cc1 | . | 40 | - | - | - | .
COc1cccc(NC(=O)CCCN2C(=O)C3CC=CCC3C2=O)c1 (configuration not stated) | - | - | - | - | - | -
CO[C@H]1CN(C)C(=O)c2ccc(NS(C)(=O)=O)cc2OC[C@@H](C)N(C(=O)C2CC2)C[C@H]1C | - | - | . | - | . | -
Cc1cccc(S(=O)(=O)N[C@@H]2CC[C@@H](CCNC(=O)c3cnccn3)O[C@@H]2CO)c1 | - | - | . | - | 30.7 | -
CC(=O)NC(c1cccs1)c1cc([N+](=O)[O-])c2cccnc2c1O (configuration not stated) | . | - | - | - | 87 | -
N/C(=N\OC(=O)c1ccc2ccccc2c1)c1ccccn1 | - | - | - | - | - | -
CCOC(=O)Cn1c(=O)oc2cc(S(=O)(=O)NC3CCCc4ccccc43)ccc21 (configuration not stated) | - | - | - | - | 27.4 | -
C[C@H](CO)N1C[C@H](C)[C@H](CN(C)Cc2ccc(-c3ccccc3)cc2)Oc2ccc(NS(=O)(=O)c3ccc(Cl)cc3)cc2C1=O | - | - | . | - | - | -
C[C@@H]1CN([C@@H](C)CO)C(=O)c2cc(NC(=O)c3ccncc3)ccc2O[C@@H](C)CCCCO[C@H]1CN(C)C(=O)C1CCCCC1 | - | - | . | - | - | -
C[C@H](NC(=O)C[C@@H]1CC[C@H](NC(=O)C2CC2)[C@H](CO)O1)c1ccccc1 | - | - | . | - | - | -
O=C(/C=C/c1ccco1)Nc1sc2c(c1C(=O)O)CCC2 | . | - | . | - | - | -23.8
C[C@H](CO)N1C[C@H](C)[C@H](CN(C)C(=O)CCCN(C)C)OCCCC[C@H](C)Oc2ccc(NC(=O)c3ccccc3)cc2C1=O | - | - | . | - | - | -
O=C(N/N=C/c1ccc([N+](=O)[O-])o1)C(=O)Nc1ccc(C(=O)O)cc1 | - | - | - | - | - | -
C[C@@H]1CN([C@@H](C)CO)S(=O)(=O)c2ccc(C#CC3(O)CCCC3)cc2O[C@@H]1CN(C)C(=O)Cc1ccncc1 | - | - | . | - | - | -
Cc1ccc(S(=O)(=O)Nc2ccccc2CNc2ccccn2)cc1 | . | - | - | - | - | -28
CCOC(=O)C1CCN(C2CC(=O)N(c3ccc(OCC)cc3)C2=O)CC1 (configuration not stated) | - | . | - | . | . | .
CO[C@H]1CN(C)C(=O)c2ccc(NC(C)=O)cc2OC[C@@H](C)N(Cc2cncnc2)C[C@@H]1C | - | - | . | - | - | -
CN1CCN(C(=O)C[C@@H]2C[C@@H]3c4cc(NC(=O)NC5CCCCC5)ccc4O[C@@H]3[C@@H](CO)O2)CC1 | - | - | . | - | 28.7 | -
SMILES | Cneo AK release | MLL AF4-AF9 inh | PfHsp90 set2 | S100A4 inh HTS | DENV2 CPE rescue | rRNA inh HTS
O=C(NC1(Cc2ccccc2)CCN(CCc2cccs2)C1=O)c1ccccc1 (configuration not stated) | - | - | - | - | 72.0 | -
Cc1ccc(S(=O)(=O)N[C@H]2CC[C@H](CCNC(=O)C3CCCC3)O[C@@H]2CO)cc1 | 95.4 | - | . | - | 72.0 | -
O=C(Nc1ccccc1Cl)c1cc(C2CCCCN2C(=O)C2CCCCC2)on1 (configuration not stated) | - | - | . | - | - | -
O=C(Nc1cc(F)ccc1F)N1CCCCN2[C@@H](CO)[C@H](c3ccc(-c4cccnc4)cc3)[C@@H]2C1 | - | . | . | . | . | -24.5
CC=Cc1ccc2n(c1=O)C[C@@H]1[C@@H](CO)[C@H](C(=O)Nc3nccs3)N(C(=O)CC)[C@H]21 (mixture of isomers) | - | - | . | - | - | -
COc1ccc(S(=O)(=O)N(CCc2ccccc2)CC(=O)NCCCO)cc1 | . | . | - | . | . | .
CN(C)C(=O)C[C@H]1CC[C@@H]2[C@@H](COc3ccc(NC(=O)Nc4cccc(Cl)c4)cc3C(=O)N2C)O1 | - | - | . | - | - | -
CN1c2ccc(-c3cccc(C#N)c3)cc2[C@@H]2[C@@H](CCN2S(=O)(=O)c2ccccc2)[C@H]1CO | - | - | . | - | - | -
C[C@@H]1CN([C@@H](C)CO)C(=O)c2cccc(N(C)C)c2O[C@@H]1CN(C)S(=O)(=O)c1cn(C)cn1 | - | - | . | - | - | -
C[C@@H](NC(=O)[C@H]1[C@H](CO)[C@H]2Cn3c(cccc3=O)[C@H]2N1CC1CCCCC1)c1ccccc1 | . | - | . | - | 24.2 | -
COc1ccc(NS(=O)(=O)c2cccc3cccnc23)cc1 | - | . | - | . | . | .
CN(C)C(=O)C[C@H]1CC[C@H]2[C@@H](COc3ccc(NC(=O)NCc4ccccc4)cc3C(=O)N2C)O1 | - | - | . | - | - | -
Cc1nc2ncccn2c1-c1csc(Nc2ccc(N(C)C)cc2)n1 | . | 44.3 | - | - | - | -
Cc1ccccc1-c1cnc2c(c1)C(=O)N([C@H](C)CO)C[C@H](C)[C@H](CN(C)Cc1ccncc1)O2 | - | - | . | - | - | -
Cc1ccc(S(=O)(=O)Nc2ccc3c(c2)C(=O)N([C@@H](C)CO)C[C@@H](C)[C@@H](CN(C)S(=O)(=O)c2ccc(Cl)cc2)OCCCC[C@H](C)O3)cc1 | 100.7 | . | . | . | - | -
CC#C[C@]1(O)CC[C@H]2[C@@H]3CCC4=CC(=O)CCC4=C3[C@@H](c3ccc(N(C)C)cc3)C[C@@]21C | - | 32.9 | - | - | - | .
COc1cccc(NC(=O)N(C)C[C@H]2Oc3ncc(C4=CCCCC4)cc3C(=O)N([C@@H](C)CO)C[C@H]2C)c1 | - | - | . | - | - | -
CC(NC(=O)CN1CCN(c2cccc(Cl)c2)CC1)c1ccccc1 (configuration not stated) | - | - | - | - | 44.2 | -28.1
C[C@@H]1CN([C@H](C)CO)C(=O)c2cc(NC(=O)c3ccncc3)ccc2O[C@@H]1CN(C)C(=O)Nc1ccc(C(F)(F)F)cc1 | - | - | . | - | - | -

Assay outcomes as filed in PubChem BioAssay.
